These results are taken from ChEMBL document CHEMBL1129460, “Synthesis, biotransformation, and pharmacokinetic studies of 9-(beta-D-arabinofuranosyl)-6-azidopurine: a prodrug for ara-A designed to utilize the azide reduction pathway” (J Med Chem, 1996).

The species named for data set [1] is Mus musculus. The experiment in a line: In vitro biotransformation of compound along with coformycin in mice liver homogenate 9-(beta-D-arabinifuranosyl)adenine(ara-A) analyte. Type of data set: ADME. In outline:
(§1)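 Mouse liver washed in cold saline, homogenized with 1 or 1.5 weight equiv water; homogenate incubated at 37 °C with substrate (initial 100 µg/mL; coformycin co-incubated where stated), water-bath shaker, blank half kept. Samples at 0, 5, 15, 30 min and 1–5 h; acetonitrile precipitation with AzdU internal standard, gradient HPLC-UV for ara-H, ara-A and 6-AAP. Kel and T1/2 are averages of two studies.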

Data set [2] is filed under the species Mus musculus. The experiment in a line: In vitro biotransformation of compound in mice liver homogenate 9-(beta-D-arabinifuranosyl)-6-hypoxanthine(ara-H) analyte. Format: ADME. Summed up: as §1
Data set [3] can be described thus: Pharmacokinetic parameter after dosing of 100 mg/kg of compound administered intravenously in brain. Type of data set: ADME, organism-based. More on the design: dose 100 mg/kg, route intravenous. The conditions noted are these: in vivo, iv. In outline:
(§2)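 Female NIH Swiss mice (24–28 g) dosed 100 mg/kg, iv or po by line. At least three mice were sacrificed per time point, 0.08–6 h, and whole brains were frozen at -20 °C. Extracts were assayed by HPLC-UV with AzdU internal standard. Noncompartmental analysis: linear trapezoidal AUC extrapolated to infinity, T1/2 = 0.693/λz, relative exposure re = AUC brain/AUC serum.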

Data set [4] can be described thus: Pharmacokinetic parameter after dosing of 100 mg/kg of compound administered orally in brain. More on the design: dose 100 mg/kg, route oral. Format: ADME, organism-based. The following applies: in vivo, po. In outline: as §2
The species entered for data set [5] is Mus musculus. Description: In vitro biotransformation of compound in mice liver homogenate 9-(beta-D-arabinifuranosyl)adenine(ara-A) analyte. Format: ADME. In outline:
as §1

The species named for data set [6] is Mus musculus. Description: In vitro biotransformation of compound in mice liver homogenate 9-(beta-D-arabinifuranosyl)[…] analyte. Format: ADME. In outline:
as §1

In the data set listed under Mus musculus [1], `OC[C@H]1O[C@@H](n2cnc3c2NC=NC[C@H]3O)[C@H](O)[C@@H]1O.[N-]=[N+]=Nc1ncnc2c1ncn2[C@@H]1O[C@H](CO)[C@@H](O)[C@@H]1O` registered a Kel of 0.27 h⁻¹ and a T1/2 of 2.58 h.
Take `[N-]=[N+]=Nc1ncnc2c1ncn2[C@@H]1O[C@H](CO)[C@@H](O)[C@@H]1O`: the Kel in the data set listed under Mus musculus [2] worked out at 0.26 h⁻¹; in the data set listed under Mus musculus [5], 0.48 h⁻¹. For the same compound, the T1/2 was 2.45 h in the data set listed under Mus musculus [2] and 1.46 h in the data set filed under Mus musculus [5]. The Activity amounted to 0.02 in data set [3] and 0.3 in data set [4].
For `Nc1ncnc2c1ncn2[C@@H]1O[C@H](CO)[C@@H](O)[C@@H]1O` [VIDARABINE], the Activity in data set [3] came to 0.05; in data set [4], 1.35. In the data set filed under Mus musculus [6], this compound displayed a Kel of 0.31 h⁻¹. This compound had a T1/2 in the data set filed under Mus musculus [6] of 2.24 h.
